According to publication PMC7104417 (ACS chemical neuroscience, 2020):
Values joined by “and” are separate entries in the source; they are usually repeats but may differ in a detail not shown here. Equal entries are not always repeated. Where two headings read alike, the source gives them in different places.

Key:
[1] = target: T1, human M1R (Homo sapiens, UniProt P11229); conditions: cited from earlier work
T1 sequence (P11229 1-460): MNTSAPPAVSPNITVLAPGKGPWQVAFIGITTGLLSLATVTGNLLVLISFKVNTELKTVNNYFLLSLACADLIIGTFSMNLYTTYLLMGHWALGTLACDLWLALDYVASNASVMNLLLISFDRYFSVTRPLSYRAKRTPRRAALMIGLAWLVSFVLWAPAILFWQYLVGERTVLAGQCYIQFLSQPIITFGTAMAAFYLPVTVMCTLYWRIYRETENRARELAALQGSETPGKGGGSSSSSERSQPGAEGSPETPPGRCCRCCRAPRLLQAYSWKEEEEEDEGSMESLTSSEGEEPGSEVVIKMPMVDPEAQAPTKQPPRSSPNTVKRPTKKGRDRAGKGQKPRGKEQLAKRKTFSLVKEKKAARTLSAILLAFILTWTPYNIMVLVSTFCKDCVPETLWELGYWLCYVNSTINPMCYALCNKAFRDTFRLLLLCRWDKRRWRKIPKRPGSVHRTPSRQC

[2] = target: T1, human M1R; assay type: binding; conditions: for Displacement of radioligand at M1Rs at highest concentration: 100 μM
[3] = target: T2, human M2R (Homo sapiens, UniProt P08172); assay: M2R cAMP signaling; assay type: cell-based
T2 sequence (P08172 1-466): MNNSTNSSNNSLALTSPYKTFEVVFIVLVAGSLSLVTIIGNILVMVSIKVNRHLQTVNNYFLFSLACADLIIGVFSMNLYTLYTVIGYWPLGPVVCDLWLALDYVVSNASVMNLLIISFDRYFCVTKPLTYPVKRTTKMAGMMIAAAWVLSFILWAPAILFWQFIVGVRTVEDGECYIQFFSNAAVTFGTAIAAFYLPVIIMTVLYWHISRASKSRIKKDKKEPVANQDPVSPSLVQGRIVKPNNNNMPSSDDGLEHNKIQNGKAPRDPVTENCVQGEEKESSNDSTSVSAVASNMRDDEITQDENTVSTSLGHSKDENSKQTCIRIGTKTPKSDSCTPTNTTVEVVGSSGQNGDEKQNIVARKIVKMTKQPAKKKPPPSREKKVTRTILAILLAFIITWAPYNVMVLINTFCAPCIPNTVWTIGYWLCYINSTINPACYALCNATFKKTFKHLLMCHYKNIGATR

[4] = target: T3, human M1Rs (Homo sapiens, UniProt P11229); assay: M1R phosphoinositide hydrolysis; assay type: cell-based
T3 sequence (P11229 1-460): T1 sequence (P11229 1-460)

[5] = target: T2, human M2R; assay: M2R β-arrestin recruitment; assay type: cell-based
[6] = cited from earlier work
[7] = cited from earlier work; remark: listed apart in the source
[8] = target: T2, human M2R; assay: [3H]scopolamine radioligand competition binding at M2R; conditions: for Ki: read-out: Ki at M2Rs; for Ki / Displacement of radioligand at M2Rs at highest concentration: full dose-response competition binding; for Displacement of radioligand at M2Rs at highest concentration: 100 μM
[9] = tested on: NET; conditions: cited from earlier work
[10] = tested on: DAT; conditions: cited from earlier work
[11] = α-PVP confirmed as only stimulant responsible for intoxication; cited from earlier work
[12] = tested on: human M1Rs, M2Rs, M3Rs, M4Rs, and M5Rs; assay: Initial [3H]scopolamine displacement screen at each of the five MR subtypes; assay type: binding; conditions: screened at 1 and 10 μM
Outline: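 HEK293 cells (passage <20), lipid-transfected with human M1–M5 receptor cDNA; membranes harvested ~48 h later and stored at -80 °C. […] Filtered on GF/B, washed with ice-cold 50 mM Tris pH 7.4, scintillation counted. Affinities estimated from these two concentrations; N=2.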

[13] = full dose-response competition binding

Compound: CC(C(=O)c1ccc2c(c1)OCO2)N1CCCC1 (stereo not drawn) [MDPPP, 3,4-methylenedioxy-α-pyrrolidinopropiophenone]
- Affinity at M1Rs (initial experiments) [1]: nil affinity

Compound: CCCCC(C(=O)c1ccc2c(c1)OCO2)N1CCCC1 (stereo not drawn) [MDPHP, 3,4-methylenedioxy-α-pyrrolidinohexiophenone]
- Estimated pKi at M1R [2]: 5.44
- Ki ([2]; read-out: Estimated Ki at M1Rs, estimated from 1 and 10 μM screens): 3630 nM

Compound: O=C1CCCN1CC#CCN1CCCC1 [oxotremorine, reference compound]
- EC50 [3]: 28.8 nM
- EC80, decrease of forskolin-stimulated cAMP production ([3]; 10 μM forskolin): 130 nM
- EC80, IP1 production [4]: 500 nM
- EC80, β-arrestin recruitment ([5]; concentration used in antagonist tests): 10000 nM

Compound: CCCC(C(=O)c1ccc2c(c1)OCO2)N1CCCC1 (stereo not shown) [MDPV, 3,4-methylenedioxypyrovalerone]
- Estimated pKi at M1R [2]: 5.06
- Effect on mitochondrial activity and cellular membranes [6]: not observed

Compound: CCCCC(C(=O)c1ccccc1)N1CCCC1 (stereo not drawn) [α-PHP, α-pyrrolidinohexiophenone]
- pKb, inhibition of M2R stimulation by oxotremorine (cAMP) [3]: 6.92 ±0.03
- Functional activity at M2R-cAMP signaling pathway ([3]; maximal effect above forskolin alone): inverse agonist
- Kb ([3]; read-out: Kb, inhibition of M2R stimulation by oxotremorine (cAMP)): 120 nM
- pKb, inhibition of M1R-IP1 production caused by oxotremorine ([4]; EC80 oxotremorine (500 nM)): 5.86 ± 0.35
- Functional activity at M1R-inositol phosphate signaling pathway ([4]; maximal effect lower than basal signaling): inverse agonist activity
- Kb ([4]; read-out: Kb, inhibition of M1R-IP1 production caused by oxotremorine, EC80 oxotremorine (500 nM)): 1400 nM and 1380 nM
- Blood concentration, fatal cases ([7]; fatal cases, as high as): ≤ 2860 nM
- Blood concentration, non-fatal case ([7]; male admitted to hospital after inhaling only α-PHP): 1280 nM
- Serum concentration, non-fatal case ([7]; patient admitted to hospital after taking α-PHP): 710 nM
- Fold increase in M2R affinity compared to α-PPP ([8]; ratio of Ki values): 302 fold
- Ki [8]: 251 nM
- pKb, inhibition of oxotremorine-stimulated β-arrestin recruitment ([5]; EC80 oxotremorine (10 μM)): 6.30 ± 0.12
- Functional activity at M2R-β-arrestin recruitment ([5]; relative to basal signaling): inverse agonist
- Fold higher affinity at NET than α-PPP [9]: 6 fold
- Fold higher affinity at DAT than α-PPP [10]: 81 fold
- Fold increase in M1R affinity from α-PPP ([2]; ratio of Ki values): 121 fold
- Ki ([2]; read-out: Ki at M1Rs, full dose-response competition binding): 1600 nM

Compound: CCCC(C(=O)c1ccccc1)N1CCCC1 (stereo not drawn) [α-PVP, α-pyrrolidinopentiophenone]
- Patients presenting with tachycardia [11]: 80%
- Serum concentration, non-fatal cases ([7]; non-fatal cases, as high as): ≤ 2600 nM
- Concentration, postmortem cases ([7]; postmortem cases, as high as): ≤ 86000 nM
- Fold increase in M2R affinity compared to α-PBP ([8]; ratio of Ki values): 49 fold
- Fold increase in M2R affinity compared to α-PPP ([8]; ratio of Ki values): 89 fold
- Ki [8]: 824 nM

Compound: CC(C(=O)c1ccccc1)N1CCCC1 (stereo not drawn) [α-PPP, α-pyrrolidinopropiophenone]
- Affinity at M1Rs (initial experiments) [1]: nil affinity
- Displacement of radioligand at M2Rs at highest concentration [8]: less than 50%
- Displacement of radioligand at M1Rs at highest concentration [2, 13]: less than 50%
- Displacement of 1 nM [3H]scopolamine from each of the MR subtypes [12]: < 5%

Compound: CCCCCC(C(=O)c1ccc2c(c1)OCO2)N1CCCC1 (stereo not drawn) [MDPHPP, 3,4-methylenedioxy-α-pyrrolidinoheptaphenone]
- Estimated pKi at M1R [2]: 5.22

Compound: CCCCCCC(C(=O)c1ccccc1)N1CCCC1 (stereo not drawn) [α-PV9, α-pyrrolidinooctanophenone, reference compound]
- Effect on mitochondrial activity and cellular membranes [6]: potently decreased mitochondrial activity and severely damaged cellular membranes

Compound: CCC(C(=O)c1ccccc1)N1CCCC1 (stereo not drawn) [α-PBP, α-pyrrolidinobutiophenone]
- Displacement of radioligand at M2Rs at highest concentration [8]: less than 50%
- Ki ([8]; interpolated): 40000 nM
- Displacement of radioligand at M1Rs at highest concentration [2, 13]: less than 50%
- Displacement of 1 nM [3H]scopolamine from each of the MR subtypes [12]: < 5%

Compound: CNC(C)C(=O)c1ccc(Br)cc1 (stereo not shown) [4-bromomethcathinone, reference compound]
- Affinity at M1Rs (initial experiments) [1]: nil affinity
